ZTA counter – blocks Epstein-Barr virus ZTA, an EBNA-1 counter-screen; hit rate 0.15% among 320,000; inhibition, % at 11 µM; P03206; AID 2234; ZTA-DNA binding, fluorescence polarization; in the data active means inhibition above about 33%
Target sequence (P03206 whole entry, looked up): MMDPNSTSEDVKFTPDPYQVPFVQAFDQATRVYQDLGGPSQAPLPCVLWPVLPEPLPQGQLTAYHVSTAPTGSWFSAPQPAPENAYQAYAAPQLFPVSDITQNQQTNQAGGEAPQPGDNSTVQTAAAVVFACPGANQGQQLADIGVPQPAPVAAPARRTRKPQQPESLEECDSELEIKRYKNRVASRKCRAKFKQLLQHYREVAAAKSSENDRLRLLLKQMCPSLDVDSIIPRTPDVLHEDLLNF
UBC13 polyUb – inhibitors of human UBC13 polyubiquitin chain formation. P61088. TR-FRET. inhibition, % at 20 µM. hit rate 0.47% among 330,000. AID 485273; in the data active means inhibition above about 45%, passing the limit was not always enough
Target sequence (P61088 whole entry, looked up): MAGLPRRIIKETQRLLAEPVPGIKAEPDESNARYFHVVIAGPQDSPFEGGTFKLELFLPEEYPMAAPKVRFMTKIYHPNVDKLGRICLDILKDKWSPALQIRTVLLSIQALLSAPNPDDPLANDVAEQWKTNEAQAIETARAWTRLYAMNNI
Apaf1 inhib – blocks human Apaf-1 apoptosome activity; reconstituted apoptosome caspase-3 activity, DEVD-Rh110 fluorescence; inhibition, % at 20 µM; hit rate 0.71% among 330,000; AID 489030; active means inhibition of at least 40% at 20 µM;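 further: plate controls were DMSO wells for no effect and DEVD-CHO caspase inhibitor wells for full effect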
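Material: cell-free apoptosome with Apaf-1, procaspase-3 and caspase-9; Buffer or medium: Hepes pH 7.5 with detergent and BSA; Reagent: cytochrome c trigger plus (Z-DEVD)2-Rh110 caspase-3 substrate; Times: compound with Apaf-1, dATP, procaspase-3 30 min, then 50 min reaction, room temperature; Technique: Rh110 fluorescence intensity.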
PfGluPho inh – PfG6PD (Plasmodium falciparum) enzyme inhibition | inhibition, % at 20 µM | hit rate 0.78% among 350,000 | AID 504690 | PfGluPho enzyme, NADPH resazurin-diaphorase fluorescence;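 active means inhibition reaching at least a set limit at 20 µM in the primary screen, cut at about 59% in these data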;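 further: 0% = DMSO wells with substrate and 100% = DMSO wells lacking glucose-6-phosphate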
EBNA-1 inh – blocks EBNA-1 binding to DNA | inhibition, % at 14.8 µM | AID 1950 | hit rate 0.34% among 300,000 | EBNA-1 DNA binding, fluorescence polarization; in the data active means inhibition above about 28%
M18AAP inhibitor – PfM18AAP enzyme inhibition. hit rate 1.2% among 290,000. inhibition, % at 7.35 µM. recombinant PfM18AAP, H-Glu-NHMec fluorogenic cleavage;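 active means inhibition above the campaign mean inhibition over all tested compounds plus 3 SD, cut at about 28% in these data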;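 further: 0% = plate median of test compound wells and 100% = 2 mM ZnCl2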
Apaf-1 inh conf2 – Apaf-1 inhibition, single-dose confirmed | shares compounds with Apaf1 inhib | reconstituted apoptosome, caspase-3 DEVD-Rh110 fluorescence | inhibition, % at 20 µM | hit rate 25% among 1,800 | AID 504614;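 active means mean inhibition of at least 40% at 20 µM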;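 further: plate controls were DMSO wells for no effect and DEVD-CHO caspase inhibitor control wells for full effect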
Rh110 interf inh – Rh110 signal interference in Apaf-1 inhibitor counter-screen. 1,800 tested, under 10 active. shares compounds with Apaf1 inhib. activation (fluorescence interference), % at 20 µM. Rh110 fluorescence interference, quenched caspase reaction. AID 504615;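 active means signal rise of 40% or more at 20 µM, treated as a fluorescence artifact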
Numbers without * were called inactive; i = inactive; ? = inconclusive; . = not tested or not shown. The list is not random: actives were taken first. Their share in the collection is about 2.9%.

SMILES | ZTA counter | UBC13 polyUb | Apaf1 inhib | PfGluPho inh | EBNA-1 inh | M18AAP inhibitor | Apaf-1 inh conf2 | Rh110 interf inh
CN(C)S(=O)(=O)c1cccc(NC(=O)COC(=O)/C=C/c2ccco2)c1 | -8 | -7 | 95* | 4 | -1 | 1 | 6 | 1
COc1ccc(C(=O)Nc2ccc3c(c2)C(=O)c2ccccc2C3=O)cc1OC | 7 | 30 | i | 0 | 6 | -3 | . | .
O=C(N/N=C/c1ccc(-c2ccccc2[N+](=O)[O-])o1)c1cncc(Br)c1 | -12 | -56 | 81* | 20 | -4 | 14 | 36 | 6
COCCNC(=O)c1c(N)n(CCC2=CCCCC2)c2nc3ccccc3nc12 | -11 | -12 | 63* | 40 | -6 | 2 | 34 | 15
CN1CCN(NC(=S)NC2CCCCC2)CC1 | -3 | 4 | 11 | 1 | 6 | -9 | . | .
COCCn1c(=O)[nH]c(=O)c2c(C(F)(F)F)cc(-c3cccs3)nc21 | 8 | -4 | -5 | -2 | -5 | 2 | . | .
CCCCCCSc1cccc(-c2nc3cc(C)ccn3c2NCc2ccccc2)c1 | 13 | 10 | 40* | 11 | 7 | . | 21 | 11
CC(C)c1ccc(C(C)NCCS(=O)(=O)c2ccc(Cl)cc2)cc1 (stereo unspecified) | 2 | 7 | 22 | -1 | -2 | 4 | . | .
NC(=O)COC(=O)c1ccc(-c2ccccc2)cc1 | -13 | -8 | -9 | -1 | -1 | -2 | . | .
COc1ccc(S(=O)(=O)N2CCCCCC2)cc1C(=O)NCCc1ccccc1 | 9 | 10 | 47* | -8 | . | . | 36 | -7
Cc1nn(C)c(C(=O)N/N=C/c2ccncc2)c1Cl | 0 | -14 | -14 | -4 | 8 | -1 | . | .
NC(=O)c1cc(S(=O)(=O)N2CCOCC2)ccc1Sc1ccccc1N | . | -1 | -3 | 20 | . | . | . | .
CCOC(=O)c1[nH]c(=O)c2ccccc2c1O | -6 | 8 | 75* | -23 | 1 | 11 | 26 | 4
Cc1cccn2c(=O)c3cc(C(=O)NCC4CCCO4)n(C)c3nc12 (stereo unspecified) | . | . | . | . | . | -9 | . | .
O=C(NNc1nc2cc3c(cc2s1)OCO3)c1cccc(F)c1 | 5 | -2 | 4 | 46 | -3 | 27 | . | .
COC(=O)CCC(=O)OC1(C)C(=O)C2=COC(c3ccc(OC)cc3)=CC2=C(Br)C1=O (stereo unspecified) | 23 | -41 | 1 | 8 | 10 | . | . | .
Cc1ccc(S(=O)(=O)CCC#N)cc1 | -21 | -6 | -2 | 8 | 1 | 14 | . | .
COc1ccc(S(=O)(=O)N2CCCCCC2)cc1C(=O)N(C)Cc1ccc(Cl)cc1Cl | 12 | 0 | 27 | 4 | 5 | . | . | .
O=[N+]([O-])c1cc(Br)c(O)c(C=Nc2ccc(N3CCOCC3)cc2)c1 | 127* | -22 | 68* | 19 | 57* | 21 | 15 | 2
O=P(CCCCCCCCCP(=O)(c1ccccc1)c1ccccc1)(c1ccccc1)c1ccccc1 | -2 | 10 | 53* | 0 | 18 | 4 | 30 | 1
COc1ccc(N2CCN(C(=O)CN(C3CCCCC3)S(C)(=O)=O)CC2)cc1 | 8 | -2 | -16 | -7 | 0 | 6 | . | .
CCOC(=O)N1CCN(C(=O)c2cccc(S(=O)(=O)Nc3ccc(OC)cc3)c2)CC1 | -9 | 11 | 51* | -8 | 4 | . | 34 | -2
COc1ccccc1Nc1nc(NCc2ccco2)c2ccccc2n1 | 24 | 37 | 5 | 19 | 0 | 2 | . | .
Cc1ccc(C)c(S(=O)(=O)C(C#N)c2nc3ccccc3nc2N2CCCC2)c1 (stereo unspecified) | -7 | -36 | 87* | -1 | -2 | 0 | 12 | 1
CC(=O)c1ccc(Sc2ccccc2)cc1 | -5 | ? | 1 | 13 | 4 | 6 | . | .
SMILES | ZTA counter | UBC13 polyUb | Apaf1 inhib | PfGluPho inh | EBNA-1 inh | M18AAP inhibitor | Apaf-1 inh conf2 | Rh110 interf inh
Cc1cc2c(cc1S(=O)(=O)NCc1ccc(N(C)C)cc1)OCC(=O)N2 | -2 | 0 | 8 | 3 | 1 | 2 | . | .
Cc1ccn2c(NC3CCCCC3)c(-c3cccc(SC4CCCCC4)c3)nc2c1 | . | 25 | 40* | 20 | . | . | 16 | -8
COc1ccccc1C1Nc2cccc3cccc(c23)N1 | 3 | -10 | 51* | 38 | 10 | -4 | 31 | 7
CC1(C(=O)Nc2cccc3ccccc23)CC1(Br)Br (stereo unspecified) | -5 | -18 | 56* | 19 | -1 | 0 | 16 | 4
CCOC(=O)N1CCN(S(=O)(=O)c2ccc(C(=O)N(CCCN(C)C)c3nc4ccc(CC)cc4s3)cc2)CC1 | -5 | 16 | 55* | -3 | 8 | 9 | 7 | 3
COc1ccc(CCn2c(N)c(C(=O)NCc3ccco3)c3nc4ccccc4nc32)cc1 | 6 | -21 | 40 | 22 | 0 | 13 | . | .
OCCCCNc1cccc2ccccc12 | -11 | -98 | 81* | 35 | -2 | 11 | 18 | -2
Cc1[nH]n(-c2ccccc2)c(=O)c1C(c1ccc(C(=O)O)cc1)c1c(C)[nH]n(-c2ccccc2)c1=O | -13 | -23 | 71* | -3 | -4 | 26 | 22 | 6
Cc1sc2ncnc(N3CCC(C(=O)Nc4ccc(Cl)c(Cl)c4)CC3)c2c1C | 2 | 19 | 42* | 9 | . | . | 31 | 12
COc1cc(/C=C2/C(=O)N(c3ccc(Br)cc3)N=C2C)cc(OC)c1OC | . | -44 | 94* | -2 | . | 10 | 7 | 1
Cc1ccc(S(=O)(=O)N2CCC(C(=O)OCC(=O)N(C)CC(=O)Nc3ccc(F)cc3)CC2)cc1C | -22 | 4 | 52* | -5 | -5 | . | 19 | -2
COc1ccccc1NC(=O)c1ccc(NC(=O)COC(=O)c2cccnc2Cl)cc1 | . | 4 | 8 | 3 | . | . | . | .
COc1ccc(C(CNC(=O)c2cccc(S(=O)(=O)N(C)c3ccccc3)c2)N2CCCC2)cc1 (stereo unspecified) | -6 | 10 | 43* | 0 | . | . | 19 | 7
C#CCOc1ccc(/C=C2/C(=O)N(c3cccc(C(=O)O)c3)N=C2C)cc1OC | 0 | -26 | 43* | -14 | -1 | 19 | 28 | 19
COc1ccccc1/C=C1/C(=O)N(c2ccccc2)N=C1C | -20 | -46 | 93* | -16 | -8 | 14 | 21 | 7

Bioassay records (PubChem BioAssay)
